Assay results collected from several papers.
Compare with care: the assays were run in different laboratories.
Cell line: A549
Observed: cell growth or viability

Compound	technique	time	IC50 [µM]
CC(C)[C@@H]1NC(=O)[C@@H](CCCNC(=N)N)NC(=O)[C@H]([C@@H](C)O)NC(=O)[C@@H](CCN)NC(=O)[C@H](Cc2ccccc2)NC(=O)[C@@H](Cc2ccccc2)NC1=O	ATP luminescence		> 100
CC(C)C[C@H](NC(=O)[C@H](CC(C)C)NC(=O)[C@H](CCCCN)NC(=O)[C@H](CCCCN)NC(=O)[C@H](Cc1ccccc1)NC(=O)[C@H](CC(C)C)NC(=O)[C@H](CCCCN)NC(=O)[C@H](CCCCN)NC(=O)[C@H](CC(C)C)NC(=O)[C@H](CC(C)C)NC(=O)[C@H](CCCCN)NC(=O)[C@@H](N)CCCNC(=N)N)C(=O)N[C@@H](CCCCN)C(N)=O	MTT	24 h	20
CC[C@@]1(O)C(=O)OCc2c1cc1n(c2=O)Cc2cc3ccccc3nc2-1	SRB	48 h	0.06
N.N.[Cl][Pt][Cl]	MTT	48 h	5.55
N.N.[Cl][Pt][Cl]			1.2
O=C1c2ccccc2-c2c3c(cc4ccnc1c24)OCO3	MTT	75 h	19.8
COC(=O)c1cc(C(C)=NNc2nc(-c3ccc(S(=O)(=O)F)cc3)cs2)ccc1O	MTT	96 h	65
N.N.O=C([O-])C1(C(=O)[O-])CCC1.[Pt+2]	MTT	48 h	197
C[C@H](NC(=O)[C@H](Cc1c[nH]cn1)NC(=O)[C@H](Cc1c[nH]c2ccccc12)NC(=O)[C@H](CCCCN)NC(=O)[C@H](Cc1c[nH]c2ccccc12)NC(=O)[C@H](Cc1c[nH]c2ccccc12)NC(=O)[C@H](CCCNC(=N)N)NC(=O)[C@H](Cc1c[nH]c2ccccc12)NC(=O)[C@H](Cc1c[nH]cn1)NC(=O)[C@@H](N)CCCNC(=N)N)C(=O)N[C@@H](CCCNC(=N)N)C(=O)N[C@@H](Cc1c[nH]c2ccccc12)C(=O)N[C@@H](Cc1c[nH]c2ccccc12)C(N)=O	MTT	24 h	49
CC(C)[C@@H]1NC(=O)[C@@H](CCCNC(=N)N)NC(=O)[C@H]([C@@H](C)O)NC(=O)[C@@H](CCCNC(=N)N)NC(=O)[C@H](Cc2ccccc2)NC(=O)[C@@H](Cc2ccccc2)NC1=O	ATP luminescence		61.7
c1ccc([Se][Au]=[c]2n(C3CCCCC3)ccn2C2CCCCC2)cc1	crystal violet		0.9
CC[C@H](C)[C@H](NC(=O)[C@H](CC(C)C)NC(=O)[C@H](CCCCN)NC(=O)[C@H](CCCCN)NC(=O)[C@H](CC(C)C)NC(=O)[C@H](CCCNC(=N)N)NC(=O)[C@H](CCCCN)NC(=O)[C@@H](N)CC(C)C)C(=O)N[C@@H](CCCCN)C(=O)N[C@@H](CCCCN)C(=O)N[C@@H](CC(C)C)C(=O)N[C@@H](CCCNC(=N)N)C(=O)N[C@@H](CCCCN)C(N)=O	MTT	24 h	100
CC1=CC(=O)c2c(O)cccc2C1=O	MTT		13.6
CC(C)C[C@H](NC(=O)[C@H](CCCCN)NC(=O)CN)C(=O)N[C@@H](C)C(=O)N[C@@H](CCCCN)C(=O)N[C@@H](CCCCN)C(=O)N[C@@H](CC(C)C)C(=O)N[C@@H](Cc1ccccc1)C(=O)N[C@@H](CCCCN)C(=O)N[C@@H](CCCCN)C(=O)N[C@@H](CC(C)C)C(=O)N[C@@H](CCCCN)C(=O)N[C@@H](Cc1ccc(O)cc1)C(N)=O	MTT	24 h	356
CC(C)C[C@H](NC(=O)[C@H](CO)NC(=O)[C@H](CO)NC(=O)CNC(=O)[C@@H]1CCCN1C(=O)[C@H](Cc1ccc(O)cc1)NC(=O)[C@H](CC(C)C)NC(=O)[C@H](CO)NC(=O)[C@H](CS)NC(=O)[C@H](CC(C)C)NC(=O)[C@@H](N)CC(C)C)C(=O)O	MTT	72 h	> 100
CC(C)[C@H](NC(=O)[C@H](Cc1c[nH]cn1)NC(=O)[C@H](Cc1c[nH]c2ccccc12)NC(=O)[C@H](Cc1c[nH]cn1)NC(=O)[C@H](C)NC(=O)[C@H](CCCCN)NC(=O)[C@H](Cc1c[nH]c2ccccc12)NC(=O)[C@H](Cc1c[nH]c2ccccc12)NC(=O)[C@H](CCCNC(=N)N)NC(=O)[C@H](Cc1c[nH]c2ccccc12)NC(=O)[C@H](CCCNC(=N)N)NC(=O)[C@@H](N)CCCNC(=N)N)C(=O)N[C@@H](Cc1c[nH]c2ccccc12)C(N)=O	MTT	24 h	240
N.N.[Cl][Pt][Cl]	MTT	72 h	50.8
[C-]#[O+].[C-]#[O+].[C-]#[O+].[C-]#[O+].[C-]#[O+].[C-]#[O+].[C-]#[O+].[C-]#[O+].[C-]#[O+].[C-]#[O+].[Mn].[Mn]	MTT	48 h	20.9
CC(C)C[C@H](NC(=O)[C@@H]1CCCN1C(=O)[C@H](Cc1ccc(O)cc1)NC(=O)[C@H](CCCCN)NC(=O)[C@H](CCCCN)NC(=O)[C@H](CS)NC(=O)[C@H](CC(C)C)NC(=O)[C@H](CCCCN)NC(=O)[C@H](CCCCN)NC(=O)[C@H](Cc1ccccc1)NC(=O)[C@H](CC(C)C)NC(=O)[C@H](CCCCN)NC(=O)[C@@H](N)CCCNC(=N)N)C(N)=O	MTT	24 h	258
